In ChEMBL document CHEMBL4138095, “Thiosemicarbazones and 4-thiazolidinones indole-based derivatives: Synthesis, evaluation of antiproliferative activity, cell death mechanisms and topoisomerase inhibition assay” (Eur J Med Chem, 2017):
Active and inactive are the calls of the source. No cut-off for these calls is given here.

What was measured:
U-251 = experiment: Growth inhibition of human U251 cells after 48 hrs by sulforhodamine B dye-based spectrophotometric assay; assay type: functional; conditions: U-251, 48 h
MCF7 = experiment: Growth inhibition of human MCF7 cells after 48 hrs by sulforhodamine B dye-based spectrophotometric assay; assay type: functional; conditions: MCF7, 48 h
NCI/ADR-RES = experiment: Growth inhibition of human NCI-ADR-RES cells after 48 hrs by sulforhodamine B dye-based spectrophotometric assay; assay type: functional
786-0 = experiment: Growth inhibition of human 786-0 cells after 48 hrs by sulforhodamine B dye-based spectrophotometric assay; assay type: functional; conditions: 786-0, 48 h
NCI-H460 = experiment: Growth inhibition of human NCI-H460 cells after 48 hrs by sulforhodamine B dye-based spectrophotometric assay; assay type: functional; conditions: NCI-H460, 48 h
OVCAR-3 = experiment: Growth inhibition of human OVCAR3 cells after 48 hrs by sulforhodamine B dye-based spectrophotometric assay; assay type: functional; conditions: OVCAR-3, 48 h
HT-29 [1] = experiment: Growth inhibition of human HT-29 cells after 48 hrs by sulforhodamine B dye-based spectrophotometric assay; assay type: functional; conditions: HT-29, 48 h
K562 = experiment: Growth inhibition of human K562 cells after 48 hrs by sulforhodamine B dye-based spectrophotometric assay; assay type: functional; conditions: K562, 48 h
[2] = Growth inhibition of human HaCaT cells after 48 hrs by sulforhodamine B dye-based spectrophotometric assay; assay type: cell-based
[3] = target: DNA topoisomerase 2-alpha (Homo sapiens) (UniProt P11388); experiment: Inhibition of recombinant human topoisomerase-2alpha assessed as reducton in relaxation of supercoiled pUC19 DNA at 50 to 100 uM after 30 mins by ethidium bromide staining-based gel electrophoresis assay
Chain of DNA topoisomerase 2-alpha (Homo sapiens) (P11388 whole entry): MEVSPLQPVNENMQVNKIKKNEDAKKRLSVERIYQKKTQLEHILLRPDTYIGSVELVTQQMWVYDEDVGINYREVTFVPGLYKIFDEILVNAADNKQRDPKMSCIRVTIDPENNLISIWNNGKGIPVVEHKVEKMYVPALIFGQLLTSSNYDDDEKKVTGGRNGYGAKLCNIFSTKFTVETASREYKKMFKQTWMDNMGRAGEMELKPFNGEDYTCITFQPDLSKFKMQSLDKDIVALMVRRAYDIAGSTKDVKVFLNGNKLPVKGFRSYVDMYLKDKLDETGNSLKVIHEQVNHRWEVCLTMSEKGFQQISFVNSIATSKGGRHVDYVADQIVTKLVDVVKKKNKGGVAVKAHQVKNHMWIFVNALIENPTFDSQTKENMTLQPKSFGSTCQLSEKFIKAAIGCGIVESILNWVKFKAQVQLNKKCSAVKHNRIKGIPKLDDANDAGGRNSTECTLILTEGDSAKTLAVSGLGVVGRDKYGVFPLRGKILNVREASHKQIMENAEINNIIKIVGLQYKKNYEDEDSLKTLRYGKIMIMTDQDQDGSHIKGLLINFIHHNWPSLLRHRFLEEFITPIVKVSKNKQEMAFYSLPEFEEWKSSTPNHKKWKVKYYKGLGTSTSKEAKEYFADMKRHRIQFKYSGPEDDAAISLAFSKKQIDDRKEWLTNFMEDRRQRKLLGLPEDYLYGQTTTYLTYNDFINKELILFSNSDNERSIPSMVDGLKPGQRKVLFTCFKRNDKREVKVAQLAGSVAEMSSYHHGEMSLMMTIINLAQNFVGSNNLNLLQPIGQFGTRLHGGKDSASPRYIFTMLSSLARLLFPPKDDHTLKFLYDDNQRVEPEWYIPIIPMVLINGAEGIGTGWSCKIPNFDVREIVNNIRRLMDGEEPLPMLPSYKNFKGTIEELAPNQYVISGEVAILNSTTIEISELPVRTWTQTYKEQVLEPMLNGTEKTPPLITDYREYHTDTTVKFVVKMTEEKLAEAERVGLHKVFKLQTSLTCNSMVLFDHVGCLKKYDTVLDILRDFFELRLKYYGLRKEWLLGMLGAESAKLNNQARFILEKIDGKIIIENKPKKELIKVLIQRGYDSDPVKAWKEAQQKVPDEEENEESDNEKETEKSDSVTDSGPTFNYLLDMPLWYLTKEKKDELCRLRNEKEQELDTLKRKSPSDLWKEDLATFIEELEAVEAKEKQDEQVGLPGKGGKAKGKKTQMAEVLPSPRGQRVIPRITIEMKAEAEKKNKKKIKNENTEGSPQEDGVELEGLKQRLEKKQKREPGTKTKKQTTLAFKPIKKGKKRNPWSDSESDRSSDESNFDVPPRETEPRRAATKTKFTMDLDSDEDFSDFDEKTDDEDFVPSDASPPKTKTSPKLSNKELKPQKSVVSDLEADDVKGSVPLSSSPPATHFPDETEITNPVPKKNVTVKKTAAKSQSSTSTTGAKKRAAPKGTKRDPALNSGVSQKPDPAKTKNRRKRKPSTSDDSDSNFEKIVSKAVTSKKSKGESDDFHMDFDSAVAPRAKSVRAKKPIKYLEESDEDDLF
Summary of the method: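 Supercoiled pUC19 (100 ng) with 4 units recombinant human topo IIα (p170) in relaxation buffer, ± compound at 50 or 100 µM or m-AMSA control, 30 min at 37 °C; stopped with 1% SDS, proteinase K digested; products resolved by agarose gel, ethidium bromide stained, imaged under UV.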

[4] = Binding affinity to DNA (unknown origin)
HT-29 [5] = experiment: Cell cycle arrest in human HT-29 cells assessed as accumulation at S phase at 1.25 nM after 24 hrs by propidium iodide staining-based flow cytometric method (reference value: 17.2 +/- 1.2%)
HT-29 [6] = experiment: Cell cycle arrest in human HT-29 cells assessed as accumulation at G1 phase at 1.25 nM after 24 hrs by propidium iodide staining-based flow cytometric method (reference value: 46.1 +/- 2.1%)
HT-29 [7] = experiment: Cell cycle arrest in human HT-29 cells assessed as accumulation at G2/M phase at 1.25 nM after 24 hrs by propidium iodide staining-based flow cytometric method (reference value: 32.5 +/- 2.3%)
HT-29 [8] = experiment: Cell cycle arrest in human HT-29 cells assessed as accumulation at sub-G1 phase at 1.25 nM after 24 hrs by propidium iodide staining-based flow cytometric method (reference value: 3.5 +/- 0.7%)
HT-29 [9] = experiment: Induction of apoptosis in human HT-29 cells after 24 hrs by annexin-V-PE/7-AAD staining-based flow cytometry; assay type: functional, cell-based
Summary of the method: (§1)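 HT-29 seeded 2×10^5 cells/well, 24 h; treated 24 h at 5–50 μM (vehicle DMSO 0.1%); trypsinized, 1×10^5 cells in PBS plus binding buffer with annexin-V-PE and 7-AAD, 20 min dark, room temperature; 5000 events per experiment by flow cytometry; mean ± SE, two independent experiments in triplicate; ANOVA/Tukey.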

HT-29 [10] = experiment: Induction of apoptosis in human HT-29 cells assessed as increase in cell subpopulation with phosphatidylserine externalization at 5 uM after 24 hrs by annexin-V-PE/7-AAD staining-based flow cytometry; assay type: functional; summary of the method: as §1
HT-29 [11] = experiment: Cell cycle arrest in human HT-29 cells assessed as accumulation at sub-G1 phase at 5 uM after 24 hrs by propidium iodide staining-based flow cytometric method (reference value: 3.5 +/- 0.7%); assay type: functional
HT-29 [12] = experiment: Cell cycle arrest in human HT-29 cells assessed as accumulation at sub-G1 phase at 10 uM after 24 hrs by propidium iodide staining-based flow cytometric method (reference value: 3.5 +/- 0.7%); assay type: functional
HT-29 [13] = experiment: Cell cycle arrest in human HT-29 cells assessed as accumulation at sub-G1 phase at 30 uM after 24 hrs by propidium iodide staining-based flow cytometric method (reference value: 3.5 +/- 0.7%); assay type: functional
HT-29 [14] = experiment: Cell cycle arrest in human HT-29 cells assessed as accumulation at G1 phase at 5 uM after 24 hrs by propidium iodide staining-based flow cytometric method (reference value: 46.1 +/- 2.1%); assay type: functional
HT-29 [15] = experiment: Cell cycle arrest in human HT-29 cells assessed as accumulation at G1 phase at 10 uM after 24 hrs by propidium iodide staining-based flow cytometric method (reference value: 46.1 +/- 2.1%); assay type: functional
HT-29 [16] = experiment: Cell cycle arrest in human HT-29 cells assessed as accumulation at G1 phase at 30 uM after 24 hrs by propidium iodide staining-based flow cytometric method (reference value: 46.1 +/- 2.1%); assay type: functional
HT-29 [17] = experiment: Cell cycle arrest in human HT-29 cells assessed as accumulation at S phase at 5 uM after 24 hrs by propidium iodide staining-based flow cytometric method (reference value: 17.2 +/- 1.2%); assay type: functional
HT-29 [18] = experiment: Cell cycle arrest in human HT-29 cells assessed as accumulation at S phase at 10 uM after 24 hrs by propidium iodide staining-based flow cytometric method (reference value: 17.2 +/- 1.2%); assay type: functional
HT-29 [19] = experiment: Cell cycle arrest in human HT-29 cells assessed as accumulation at S phase at 30 uM after 24 hrs by propidium iodide staining-based flow cytometric method (reference value: 17.2 +/- 1.2%); assay type: functional
HT-29 [20] = experiment: Cell cycle arrest in human HT-29 cells assessed as accumulation at G2/M phase at 5 uM after 24 hrs by propidium iodide staining-based flow cytometric method (reference value: 32.5 +/- 2.3%); assay type: functional
HT-29 [21] = experiment: Cell cycle arrest in human HT-29 cells assessed as accumulation at G2/M phase at 10 uM after 24 hrs by propidium iodide staining-based flow cytometric method (reference value: 32.5 +/- 2.3%); assay type: functional
HT-29 [22] = experiment: Cell cycle arrest in human HT-29 cells assessed as accumulation at G2/M phase at 30 uM after 24 hrs by propidium iodide staining-based flow cytometric method (reference value: 32.5 +/- 2.3%); assay type: functional
Calf thymus DNA [23] = experiment: Binding affinity to calf thymus DNA assessed as maximum absorption peak at 10 to 80 uM after 10 mins by UV-visible absorption assay (reference value: 334 nm); assay type: nucleic-acid assay; conditions: Bos taurus
Summary of the method: (§2)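 ctDNA in Tris-HCl (0.01 M, pH 7.6), sonicated 5 min; concentration from ε260 6600 M⁻¹ cm⁻¹, as base-pair equivalents. Ligand from 1 mM DMSO stock diluted in buffer (10–80 μM), titrated with increasing ctDNA, stirred 10 min at room temperature, UV-vis read in 1 cm quartz cuvette; hyperchromicity with 100 µM ctDNA versus free ligand; Kb by curve fitting.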

Calf thymus DNA [24] = experiment: Binding affinity to calf thymus DNA assessed as hyperchromicity at 100 uM after 10 mins by UV-visible absorption assay relative to control; assay type: nucleic-acid assay; conditions: Bos taurus; summary of the method: as §2
Calf thymus DNA [25] = experiment: Binding affinity to calf thymus DNA assessed as hyperchromicity after 10 mins by UV-visible absorption assay; assay type: nucleic-acid assay; conditions: Bos taurus; summary of the method: as §2
Calf thymus DNA [26] = experiment: Binding affinity to calf thymus DNA at 15 uM by fluorescence spectra analysis; assay type: nucleic-acid assay; conditions: Bos taurus
Summary of the method: (§3)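 Fluorescence of 15 μM ligand in 0.01 M Tris, pH 7.6, 25 °C, 1 cm quartz cuvette; excitation 335 nm, emission 435 nm (spectra 370–700 nm); ctDNA (0–100 μM) added stepwise into the cell; quenching analysed by Stern-Volmer plot to give Ksv.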

Calf thymus DNA [27] = experiment: Binding affinity to calf thymus DNA by fluorescence spectra analysis; assay type: nucleic-acid assay; conditions: Bos taurus; summary of the method: as §3

| Structure (SMILES) | GI50 (U-251) [µM] | GI50 (MCF7) [µM] | GI50 (NCI/ADR-RES) [µM] | GI50 (786-0) [µM] | GI50 (NCI-H460) [µM] | GI50 (OVCAR-3) [µM] | GI50 (HT-29 [1]) [µM] | GI50 (K562) [µM] | GI50 at 48 h [2] [µM] | also measured |
| --- | --- | --- | --- | --- | --- | --- | --- | --- | --- | --- |
| O=C1CS/C(=N/N=C/c2c[nH]c3ccccc23)N1c1cccc2ccccc12 | 72.5 | 34.9 | 38.6 | 62.1 | > 100 | 25.7 | 96.9 | > 100 | 63 |  |
| COc1cc(NS(C)(=O)=O)ccc1Nc1c2ccccc2nc2ccccc12 |  |  |  |  |  |  |  |  |  | inhibition [3]: Active |
| O=C1CS/C(=N/N=C/c2c[nH]c3ccc(Br)cc23)N1c1cccc2ccccc12 | 48.8 | 6.06 | 12.4 | 29.1 | > 100 | 5.12 | 27.3 | > 100 | 6.23 |  |
| S=C(NCCc1ccccc1)N/N=C/c1c[nH]c2ccccc12 | 77.9 | 15.5 | 38.7 | 76.3 | > 100 | > 100 | > 100 | 0.17 | > 100 |  |
| S=C(NCCc1ccccc1)N/N=C/c1c[nH]c2ccc(Br)cc12 | 7.49 | 6.81 | 7.14 | 7.58 | 8.48 | 8.22 | 7.87 | 2.12 | 7.85 |  |
| S=C(N/N=C/c1c2ccccc2nc2ccccc12)Nc1cccc2ccccc12 |  |  |  |  |  |  |  |  |  | Kb [4]: 8.47 ×10⁵ /M |
| Cc1ccc(N2C(=O)CS/C2=N/N=C/c2c[nH]c3ccccc23)cc1 | 90.2 | > 100 | > 100 | 79.1 | > 100 | > 100 | > 100 | > 100 | > 100 |  |
| COc1cccc2c1C(=O)c1c(O)c3c(c(O)c1C2=O)C[C@@](O)(C(=O)CO)C[C@@H]3O[C@H]1C[C@H](N)[C@H](O)[C@H](C)O1 [DOXORUBICIN] | 0.14 | 0.07 | 0.77 | 0.11 | 0.09 | 0.22 | 0.23 | 0.93 | 0.2 |  |
| COc1cc2c(c(OC)c1OC)-c1ccc(OC)c(=O)cc1[C@@H](NC(C)=O)CC2 [COLCHICINE] |  |  |  |  |  |  |  |  |  | Activity (HT-29 [5]): 5.9%; Activity (HT-29 [6]): 14.6%; Activity (HT-29 [7]): 76%; Activity (HT-29 [8]): 3.5% |
| S=C(N/N=C/c1c[nH]c2ccc(Br)cc12)Nc1cccc2ccccc12 | 7.32 | 0.95 | 6.18 | 6.56 | 6.99 | 1.6 | 6.56 | 5.29 | 6.15 |  |
| Cc1ccc(N2C(=O)CS/C2=N/N=C/c2c[nH]c3ccc(Br)cc23)cc1 | 54.7 | 59.5 | 64.6 | 39.9 | 96.6 | 98.5 | > 100 | 0.01 | 54 |  |
| Cc1ccc(NC(=S)N/N=C/c2c[nH]c3ccccc23)cc1 | 8.11 | 2.52 | 1.46 | 3.99 | 11.7 | 3.88 | 1.45 | 0.16 | 0.99 |  |
| S=C(N/N=C/c1c[nH]c2ccccc12)Nc1cccc2ccccc12 | 0.92 | 0.25 | 6.48 | 0.25 | 0.38 | 0.21 | 0.01 | 0.01 | 0.59 | Activity (HT-29 [9]): Dose-dependent effect; Activity (HT-29 [10]): 12.6%; Activity (HT-29 [11]): 2%; Activity (HT-29 [12]): 1.6%; Activity (HT-29 [13]): 4.8%; Activity (HT-29 [14]): 10.7%; Activity (HT-29 [15]): 26.7%; Activity (HT-29 [16]): 34.9%; Activity (HT-29 [17]): 6.8%; Activity (HT-29 [18]): 5.5%; Activity (HT-29 [19]): 7.3%; Activity (HT-29 [20]): 80.5%; Activity (HT-29 [21]): 66.2%; Activity (HT-29 [22]): 53.1%; Activity (Calf thymus DNA [23]): 334 nm; Activity (Calf thymus DNA [24]): 13%; Kb (Calf thymus DNA [25]): 4.3 ×10⁴ /M; Activity (Calf thymus DNA [26]): Active; KSV (Calf thymus DNA [27]): 1.19 ×10³ /M; inhibition [3]: Active |
